The text below walks through data of ChEMBL document CHEMBL4043178, “Synthesis and evaluation of analogs of 5'-(((Z)-4-amino-2-butenyl)methylamino)-5'-deoxyadenosine (MDL 73811, or AbeAdo) - An inhibitor of S-adenosylmethionine decarboxylase with antitrypanosomal activity” (Bioorg Med Chem, 2017).

The subject of one series is Trypanosoma brucei. Kind of series: Antitrypanosomal activity against Trypanosoma brucei Lister 427 bloodstream forms assessed as inhibition of parasite growth at 25 uM incubated for 48 hrs by ATP-bioluminescence cell viability assay. Type of series: functional. To be noted: Lister 427, 48 h, read-out: GI. The method in brief: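 Bloodstream-form Lister 427 cells grown in HMI-19, seeded at 3000 cells/mL; compound added as 100-fold intermediate dilution, final DMSO 0.1%. After 48 h culture, viability read by CellTiter-Glo ATP-bioluminescence. Tested 0.0038–25 µM in 3-fold steps, triplicate; no-cell and DMSO-only controls (0% and 100% viability) per plate; value is percent inhibition at 25 µM.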

The nature of series [1]: Inhibition of Trypanosoma brucei AdoMetDC pre-incubated for 30 mins before AdoMet substrate addition by RapidFire-mass spectrometry.
The nature of series [2]: Half life in human pooled liver microsomes at 1 uM in presence of NADPH by LC/MS/MS method. Type of series: ADME, microsome. To be noted: pooled liver microsomes. (In general: Liver microsomes are vesicles of endoplasmic reticulum, rich in cytochrome P450 enzymes.)
The nature of series [3]: Half life in mouse pooled liver microsomes at 1 uM in presence of NADPH by LC/MS/MS method. Type of series: ADME, microsome. To be noted: pooled liver microsomes.

Take `CC(=O)Oc1cc(C)cc(C)c1C(C)(C)CC(=O)NC/C=C\CN(C)C[C@H]1O[C@@H](n2cnc3c(N)ncnc32)[C@@H]2OC(C)(C)O[C@@H]21`: the inhibition of growth at 25 µM in the series on Trypanosoma brucei came out at 44%. For the same molecule, the IC50 (usually the concentration needed to halve the response being measured) in series [1] is more than 50 µM. Moreover, the half-life at 1 µM in series [2] and in series [3] was not above 2.5 min throughout.
